Columns and labels:
[1] = Cytotoxicity against human RPMI8402 cells by MTA assay; type: functional, cell-based; details: RPMI 8402
Summary of the method: (§1)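 MTT microtiter assay. Cells were kept at 37 °C in 5% CO2 in RPMI with 10% heat-inactivated FBS, 2 mM L-glutamine and penicillin/streptomycin. Continuous exposure to a range of drug concentrations for four days, then MTT read-out. Drug-free control included. IC50 from at least two assays, each in six replicate wells.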

[2] = Cytotoxicity against wild type human KB3-1 cells by MTA assay; type: functional, cell-based; details: KB 3-1; summary of the method: as §1
[3] = Cytotoxicity against human KBV1 cells expressing MDR1 by MTA assay; type: functional, cell-based; details: KB-V1; summary of the method: as §1
[4] = Cytotoxicity against human KBH5.0 cells expressing efflux transporter BCRP by MTA assay; type: functional, cell-based; details: KBH5.0 cell; summary of the method: as §1
[5] = test system: MIA PaCa-2; experiment: Cytotoxicity against human MIAPaCa2 cells; type: functional, cell-based
[6] = test system: Nucleic Acid; experiment: Thermal stabilization of Salmon testes duplex DNA assessed as change in transition temperature at 15 uM after 4 hrs by temperature-dependent spectrophotometry in presence of 150 mM K+ ions; type: nucleic-acid assay; details: Salmonidae
Summary of the method: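 Salmon testes duplex DNA at 30 μM base pair with ligand at 15 μM. Buffer 10 mM potassium phosphate pH 7.5 with 132 mM KCl (150 mM K+). DNA preheated at 90 °C for 5 min and cooled slowly over 4 hr. Temperature-dependent absorbance recorded in 1 cm quartz cells.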

[7] = test system: Nucleic Acid; experiment: Thermal stabilization of […] poly(rA).poly(rU) duplex RNA assessed as change in transition temperature at 15 uM after 4 hrs by temperature-dependent spectrophotometry in presence of 150 mM K+ ions; type: nucleic-acid assay
[8] = test system: Nucleic Acid; experiment: Thermal stabilization of human G-quadruplex d[T2G3(T2AG3)3A] DNA assessed as change in transition temperature at 20 uM after 4 hrs by temperature-dependent spectrophotometry in presence of 150 mM K+ ions; type: nucleic-acid assay
Summary of the method: (§2)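 UV melting in 1 cm quartz cells. Sample held 5 μM strand of hTel DNA 24mer or AurA RNA 22mer, with ligand at 20 μM. Buffer 10 mM potassium phosphate pH 7.5 plus 132 mM KCl (150 mM K+ total). Nucleic acids preheated at 90 °C for 5 min and slowly cooled over 4 hr before use. AurA transition followed at 295 nm.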

[9] = test system: Nucleic Acid; experiment: Thermal stabilization of r[AG4CG2CUG2UCG2AGUG2C] sequence of quadruplex RNA assessed as change in transition temperature at 20 uM after 4 hrs by temperature-dependent spectrophotometry in presence of 150 mM K+ ions; type: nucleic-acid assay; summary of the method: as §2
[10] = test system: MDA-MB-435; experiment: Antitumor activity against human MDA-MB-435 cells xenografted in NCR nu/nu mouse assessed as tumor volume at an escalating dose of 25 to 42 mg/kg, ip administered on day 10 post-implantation followed by subsequent dose regimen of 3 times a week on alternative days for 3 weeks measured after 35 days (RVb = > 1350 mm'3); type: functional; details: dose mg/kg 25-42; route intraperitoneal
Summary of the method: (§3)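 Female NCR/NU NU mice, about 9 weeks old. Inoculated sc on the right flank with 1.5×10^6 MDA-MB-435 cells in 0.1 mL RPMI 1640. Groups of seven matched by tumor volume. Given ip 3× weekly on alternate days in escalating weekly doses. Control received 150 μl 10 mM citrate. Tumor volume (l × w^2)/2 measured by microcaliper at least twice weekly. % T/C = treated/control mean volume.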

[11] = test system: MDA-MB-435; experiment: Antitumor activity against human MDA-MB-435 cells xenografted in NCR nu/nu mouse at an escalating dose of 25 to 42 mg/kg, ip administered on day 10 post-implantation followed by subsequent dose regimen of 3 times a week on alternative days for 3 weeks measured after 35 days relative to control; type: functional; details: dose mg/kg 25-42; route intraperitoneal; summary of the method: as §3
[12] = test system: Mus musculus; experiment: Toxicity in NCR nu/nu mouse xenografted with human MDA-MB-435 cells assessed as average body weight at an escalating dose of 25 to 42 mg/kg, ip administered on day 10 post-implantation followed by subsequent dose regimen of 3 times a week on alternative days for 3 weeks measured on day 17 (RVb = 22 +/- 1.8 g); type: organism-based; set-up: dose 25-42 mg/kg, route intraperitoneal; details: in vivo, 504 h
Summary of the method: (§4)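 Female NCR/NU NU mice with sc MDA-MB-435 flank xenografts. Seven mice dosed ip 3× weekly on alternate days, escalating weekly from 25 through 32 to 42 mg/kg. Controls received 150 μl 10 mM citrate. Individual body weights taken at least twice weekly. Average ± standard deviation given for days 17, 24, 31 and 35.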

[13] = test system: Mus musculus; experiment: Toxicity in NCR nu/nu mouse xenografted with human MDA-MB-435 cells assessed as average body weight at an escalating dose of 25 to 42 mg/kg, ip administered on day 10 post-implantation followed by subsequent dose regimen of 3 times a week on alternative days for 3 weeks measured on day 24 (RVb = 22.5 +/- 1.5 g); type: organism-based; set-up: dose 25-42 mg/kg, route intraperitoneal; details: in vivo, 504 h; summary of the method: as §4
[14] = test system: Mus musculus; experiment: Toxicity in NCR nu/nu mouse xenografted with human MDA-MB-435 cells assessed as average body weight at an escalating dose of 25 to 42 mg/kg, ip administered on day 10 post-implantation followed by subsequent dose regimen of 3 times a week on alternative days for 3 weeks measured on day 31 (RVb = 23.9 +/- 1 g); type: organism-based; set-up: dose 25-42 mg/kg, route intraperitoneal; details: in vivo, 504 h; summary of the method: as §4
[15] = test system: Mus musculus; experiment: Toxicity in NCR nu/nu mouse xenografted with human MDA-MB-435 cells assessed as average body weight at an escalating dose of 25 to 42 mg/kg, ip administered on day 10 post-implantation followed by subsequent dose regimen of 3 times a week on alternative days for 3 weeks measured on day 35 (RVb = 24.6 +/- 1.3 g); type: organism-based; set-up: dose 25-42 mg/kg, route intraperitoneal; details: in vivo, 504 h; summary of the method: as §4
[16] = test system: MDA-MB-435; experiment: Antitumor activity against human MDA-MB-435 cells xenografted in NCR nu/nu mouse at 20 mg/kg, ip administered 3 times a week for 4 weeks measured after 35 days post-implantation relative to control; type: functional; details: route intraperitoneal
Summary of the method: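 Female NCR/NU NU mice bearing sc flank MDA-MB-435 xenografts (1.5×10^6 cells), groups matched by tumor volume. Eight mice dosed ip at 20 mg/kg, 3× weekly for four weeks from day 0. Tumor volume (l × w^2)/2 measured by caliper at least twice weekly. % T/C = average treated volume over citrate-control volume.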

[17] = test system: Mus musculus; experiment: Toxicity in NCR nu/nu mouse xenografted with human MDA-MB-435 cells assessed as average body weight at 20 mg/kg, ip administered 3 times a week for 4 weeks measured on day 31 (RVb = 23.9 +/- 1 g); type: organism-based; set-up: dose 20 mg/kg, route intraperitoneal; details: in vivo, 672 h

| SMILES | IC50 [1] [nM] | IC50 [2] [nM] | IC50 [3] [nM] | IC50 [4] [nM] | further results |
| --- | --- | --- | --- | --- | --- |
| O=C(NCCc1cc2cc(c1)CNC(=O)c1coc(n1)-c1coc(n1)-c1cc(Br)cc(n1)-c1nc(co1)-c1nc(co1)C(=O)NC2)OCc1ccccc1 | 1000 | 600 | > 10000 | > 10000 | – |
| O=C(NCCc1cc2cc(c1)CNC(=O)c1coc(n1)-c1coc(n1)-c1cccc(n1)-c1nc(co1)-c1nc(co1)C(=O)NC2)OCc1ccccc1 | 120 | 120 | > 10000 | > 10000 | – |
| O=C1NCc2cc(CCNC(=O)C(F)(F)F)cc(c2)CNC(=O)c2coc(n2)-c2coc(n2)-c2cccc(n2)-c2nc(co2)-c2nc1co2 | 170 | 70 | > 10000 | > 10000 | – |
| CC(C)[C@@H]1NC(=O)c2coc(n2)-c2coc(n2)-c2coc(n2)[C@H](C(C)C)NC(=O)c2coc(n2)-c2coc(n2)-c2coc1n2 [HEXAOXAZOLE DIVALINE] | 600 | 400 | 8500 | 500 | IC50 [5]: 500 nM |
| O=C1NCc2cc(Br)cc(c2)CNC(=O)c2coc(n2)-c2coc(n2)-c2cc(Br)cc(n2)-c2nc(co2)-c2nc1co2 | > 10000 | > 10000 | > 10000 | > 10000 | – |
| NCCCOc1cc2nc(c1)-c1nc(co1)-c1nc(co1)C(=O)NCc1cccc(c1)CNC(=O)c1coc(n1)-c1coc-2n1 | 5000 | 3000 | > 10000 | > 10000 | – |
| O=C1NCc2cc(Br)cc(c2)CNC(=O)c2coc(n2)-c2coc(n2)-c2cccc(n2)-c2nc(co2)-c2nc1co2 | 300 | 60 | > 10000 | 1000 | – |
| CN(C)CCc1cc2cc(c1)CNC(=O)c1coc(n1)-c1coc(n1)-c1cccc(n1)-c1nc(co1)-c1nc(co1)C(=O)NC2 | 180 | 40 | > 10000 | 550 | deltaT [6]: 0 °C; deltaT [7]: 0.5 °C; deltaT [8]: 20.5 °C; deltaT [9]: 37 °C; Activity [10]: <400 mm3; T/C [11]: 27.7%; Activity [12]: 19.7 g; Activity [13]: 20.2 g; Activity [14]: 20.9 g; Activity [15]: 21.2 g |
| O=C1NCCNCCNC(=O)c2coc(n2)-c2coc(n2)-c2cccc(n2)-c2nc(co2)-c2nc1co2 | > 10000 | 4000 | > 10000 | > 10000 | – |
| O=C1NCc2cccc(c2)CNC(=O)c2coc(n2)-c2coc(n2)-c2cc(OCCCN3C(=O)c4ccccc4C3=O)cc(n2)-c2nc(co2)-c2nc1co2 | 4500 | 400 | > 10000 | > 10000 | – |
| O=C1NCc2cccc(c2)CNC(=O)c2coc(n2)-c2csc(n2)-c2cccc(n2)-c2nc(co2)-c2nc1co2 | 1000 | 260 | > 10000 | > 10000 | – |
| O=C1NCc2cc(Br)cc(c2)CNC(=O)c2coc(n2)-c2coc(n2)-c2cc(OCCCN3C(=O)c4ccccc4C3=O)cc(n2)-c2nc(co2)-c2nc1co2 | 1000 | 1000 | > 10000 | > 10000 | – |
| O=C1NCc2cccc(c2)CNC(=O)c2coc(n2)-c2csc(n2)-c2cccc(n2)-c2nc(cs2)-c2nc1co2 | > 10000 | > 10000 | > 10000 | > 10000 | deltaT [6]: 0 °C; deltaT [7]: 0 °C; deltaT [8]: 0 °C |
| O=C1NCc2cccc(c2)CNC(=O)c2coc(n2)-c2coc(n2)-c2cccc(n2)-c2nc(co2)-c2nc1co2 | 1050 | 1200 | 4500 | 1500 | deltaT [6]: 0 °C; deltaT [7]: 0 °C; deltaT [8]: 7.5 °C |
| O=C1NCc2cccc(c2)CNC(=O)c2coc(n2)-c2coc(n2)-c2cc(Br)cc(n2)-c2nc(co2)-c2nc1co2 | 300 | 150 | 2000 | 1000 | – |
| CCc1c2c(nc3ccc(OC(=O)N4CCC(N5CCCCC5)CC4)cc13)-c1cc3c(c(=O)n1C2)COC(=O)[C@]3(O)CC [IRINOTECAN] | – | – | – | – | T/C [16]: 6.1%; Activity [17]: 18.4 g |
| O=C(NCCc1cc2cc(c1)CNC(=O)c1coc(n1)-c1coc(n1)-c1cc(OCCCN3C(=O)c4ccccc4C3=O)cc(n1)-c1nc(co1)-c1nc(co1)C(=O)NC2)OCc1ccccc1 | > 10000 | > 10000 | > 10000 | > 10000 | – |
| O=C1NCc2cccc(n2)CNC(=O)c2coc(n2)-c2coc(n2)-c2cccc(n2)-c2nc(co2)-c2nc1co2 | > 5000 | > 5000 | > 5000 | > 5000 | – |
| NCCc1cc2cc(c1)CNC(=O)c1coc(n1)-c1coc(n1)-c1cccc(n1)-c1nc(co1)-c1nc(co1)C(=O)NC2 | 90 | 30 | > 10000 | 140 | deltaT [6]: 0 °C; deltaT [7]: 0.5 °C; deltaT [8]: 21 °C |

From ChEMBL document CHEMBL1157908, “Macrocyclic pyridyl polyoxazoles: selective RNA and DNA G-quadruplex ligands as antitumor agents” (J Med Chem, 2010)
